Laboratory results reported in ChEMBL document CHEMBL4602658, “Stilbenes with Potent Protein Tyrosine Phosphatase-1B Inhibitory Activity from the Roots of Polygonum multiflorum” (J Nat Prod, 2020).
pIC50, pKi: −log10 of the molar value. Calls of active or inactive are those of the source. The calls are words filed in the database; no cut-off is given here.

What was measured:
[1] = biological target: T1, Tyrosine-protein phosphatase non-receptor type 1 (Homo sapiens, UniProt P18031); test: Inhibition of PTP1B (unknown origin) assessed as decrease in p-nitrophenolate formation using pNPP as substrate incubated for 15 mins by spectrophotometric method
T1 sequence (P18031 whole entry): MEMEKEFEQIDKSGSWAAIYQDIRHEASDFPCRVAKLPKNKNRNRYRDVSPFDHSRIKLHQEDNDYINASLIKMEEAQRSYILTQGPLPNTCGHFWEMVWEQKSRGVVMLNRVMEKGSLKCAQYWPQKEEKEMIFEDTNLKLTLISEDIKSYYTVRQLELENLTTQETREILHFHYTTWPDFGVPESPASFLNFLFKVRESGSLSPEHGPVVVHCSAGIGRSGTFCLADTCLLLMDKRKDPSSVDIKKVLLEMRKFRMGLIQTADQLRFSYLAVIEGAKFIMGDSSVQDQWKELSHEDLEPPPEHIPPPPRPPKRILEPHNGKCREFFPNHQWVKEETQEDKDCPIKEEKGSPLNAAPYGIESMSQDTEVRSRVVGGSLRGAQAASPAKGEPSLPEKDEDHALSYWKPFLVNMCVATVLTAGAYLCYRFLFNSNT

[2] = Antioxidant activity assessed as DPPH radical scavenging activity; type: functional
[3] = biological target: T2, Tyrosine-protein phosphatase non-receptor type 1 (Homo sapiens) (UniProt P18031); test: Noncompetitive inhibition of PTP1B (unknown origin) assessed as decrease in p-nitrophenolate formation using pNPP as substrate by Lineweaver-Burk plot analysis
T2 sequence (whole entry): T1 sequence (P18031 whole entry)
How it was run: (§1)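 Kinetic analysis of human recombinant PTP1B with p-NPP substrate, run at several inhibitor levels. Ki was obtained from Dixon plots, and the inhibition mode from Lineweaver–Burk plots.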

[4] = biological target: T1, Tyrosine-protein phosphatase non-receptor type 1; test: Inhibition of PTP1B (unknown origin) assessed as decrease in p-nitrophenolate formation using pNPP as substrate by Dixon plot analysis; how it was run: as §1

| pIC50 [1] | SMILES | other results |
| --- | --- | --- |
| < 4.30 | OC[C@H]1O[C@@H](Oc2c(O)cc(O)cc2[C@H]2c3c(cc(O)c(O[C@@H]4O[C@H](CO)[C@@H](O)[C@H](O)[C@H]4O)c3/C=C/c3ccc(O)cc3)O[C@@H]2c2ccc(O)cc2)[C@H](O)[C@@H](O)[C@@H]1O | – |
| < 4.30 | CC(=O)OC[C@H]1O[C@@H](Oc2c(O)cc(O)cc2/C=C/c2ccc(O)cc2)[C@H](O)[C@@H](O)[C@@H]1O | – |
| 4.56 | COc1cc(/C=C/C(=O)O[C@@H]2[C@@H](O)[C@H](Oc3c(O)cc(O)cc3/C=C/c3ccc(O)cc3)O[C@H](CO)[C@H]2O)ccc1O | – |
| < 4.30 | Oc1ccc(/C=C/c2cc(O)cc(O)c2)cc1 [RESVERATROL] | – |
| < 4.30 | O=C(O[C@H]1[C@H](Oc2c(O)cc(O)cc2/C=C/c2ccc(O)cc2)O[C@H](CO)[C@@H](O)[C@@H]1O)c1cc(O)c(O)c(O)c1 | – |
| 4.49 | OC[C@H]1O[C@@H](Oc2c(O)cc(O)cc2/C=C/c2ccc3c(c2)[C@H](c2cc(O)cc(O)c2O[C@@H]2O[C@H](CO)[C@@H](O)[C@H](O)[C@H]2O)[C@@H](c2ccc(O)cc2)O3)[C@H](O)[C@@H](O)[C@@H]1O | – |
| 4.46 | OC[C@H]1O[C@@H](Oc2c(O)cc(O)cc2/C=C/c2ccc3c(c2)[C@@H](c2cc(O)cc(O)c2O[C@@H]2O[C@H](CO)[C@@H](O)[C@H](O)[C@H]2O)[C@H](c2ccc(O)cc2)O3)[C@H](O)[C@@H](O)[C@@H]1O | – |
| < 4.30 | OC[C@H]1O[C@@H](OC[C@H]2O[C@@H](Oc3c(O)cc(O)cc3/C=C/c3ccc(O)cc3)[C@H](O)[C@@H](O)[C@@H]2O)[C@H](O)[C@@H](O)[C@@H]1O | – |
| < 4.30 | C[C@@H]1O[C@@H](Oc2c(O)cc(O)cc2/C=C/c2ccc(O)cc2)[C@H](O)[C@H](O)[C@H]1O | – |
| 5.72 | Oc1ccc([C@@H]2Oc3ccc(/C=C/c4cc(O)cc(O)c4O)cc3[C@H]2c2cc(O)cc(O)c2O)cc1 | inhibition [3]: Active; pKi [4]: 6.04 |
| < 4.30 | O=COC[C@H]1O[C@@H](Oc2c(O)cc(O)cc2/C=C/c2ccc(O)cc2)[C@H](O)[C@@H](O)[C@@H]1O | – |

The remaining lines, values behind:

| SMILES | pIC50 [1] | other results |
| --- | --- | --- |
| OC[C@H]1O[C@@H](Oc2c(O)cc(O)cc2/C=C/c2ccc(O)cc2)[C@H](O)[C@@H](O)[C@@H]1O | < 4.30 | pIC50 [2]: 1.40 |
| CC(=O)O[C@@H]1[C@@H](O)[C@H](Oc2c(O)cc(O)cc2/C=C/c2ccc(O)cc2)O[C@H](CO)[C@H]1O | 4.42 | – |
| Oc1ccc(/C=C/c2cc(O)cc(O)c2O[C@@H]2OC[C@@H](O)[C@H](O)[C@H]2O)cc1 | < 4.30 | – |
| O=C(O)c1cc(O)cc(O)c1C(=O)Cc1ccc(O)cc1 | < 4.30 | – |
| COc1cc([C@@H]2CC(=O)Oc3cc(O)c(O[C@@H]4O[C@H](CO)[C@@H](O)[C@H](O)[C@H]4O)c(/C=C/c4ccc(O)cc4)c32)ccc1O | < 4.30 | – |
| Oc1ccc([C@H]2Oc3ccc(/C=C/c4cc(O)cc(O)c4O)cc3[C@@H]2c2cc(O)cc(O)c2O)cc1 | 5.68 | inhibition [3]: Active; pKi [4]: 5.99 |
| Oc1ccc(/C=C/c2cc(O)cc(O)c2O)cc1 | 4.92 | pIC50 [2]: 3.40 |
| COc1cc(/C=C/C(=O)O[C@H]2[C@H](Oc3c(O)cc(O)cc3/C=C/c3ccc(O)cc3)O[C@H](CO)[C@@H](O)[C@@H]2O)ccc1O | < 4.30 | – |
